# Shown are actives, neighbours in structure and some others; about 2.2% of the full set was active somewhere.
# DENV2 CPE = DENV2-induced cell death inhibition; DENV2-infected cells, cytopathic effect rescue, plate reader; CPE inhibition, % at 9.99 µM; 350,000 tested, 1.7% active; in the data active means CPE inhibition above about 20%, passing the limit was not always enough; inconclusive means no clear call, values can overlap the other calls; tested in BHK-21 cells;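 further: 0% = median of neutral control wells and 100% = median of positive control wells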
# Statin myotox sup = suppression of simvastatin myotoxicity. C2C12 myotubes + simvastatin, ATP luminescence, 48 h; scaled: DMSO 0, geranylgeraniol control 100. rescue of ATP level, % at 7.49 µM. 330,000 tested, 0.78% active. AID 602340;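 active means mean ATP rescue above about 67%, or every replicate alone reaching that limit, limit read from the data, passing the limit was not always enough; inconclusive means no clear call, values can overlap the other calls; inactive means mean under the limit and some replicate under it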;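 further: myotubes were challenged with 10 µM simvastatin during compound exposure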
# E-selectin induc = induces E-selectin expression in human endothelial cells; 260,000 tested, 0.37% active; AID 686992; activation, % at 7.58 µM; HUVEC E-selectin immunofluorescence imaging; normalized: neutral wells 0, TNF-alpha wells 100; P16581;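 active means mean E-selectin-positive cell signal at least 10% of the positive control, reached in at least 60% of replicates, without over 20% cell loss; inconclusive means no rule given, readout overlaps actives, possibly toxicity-flagged; inactive means the rest, including those meeting only one limit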
# Target sequence (P16581 whole entry, looked up): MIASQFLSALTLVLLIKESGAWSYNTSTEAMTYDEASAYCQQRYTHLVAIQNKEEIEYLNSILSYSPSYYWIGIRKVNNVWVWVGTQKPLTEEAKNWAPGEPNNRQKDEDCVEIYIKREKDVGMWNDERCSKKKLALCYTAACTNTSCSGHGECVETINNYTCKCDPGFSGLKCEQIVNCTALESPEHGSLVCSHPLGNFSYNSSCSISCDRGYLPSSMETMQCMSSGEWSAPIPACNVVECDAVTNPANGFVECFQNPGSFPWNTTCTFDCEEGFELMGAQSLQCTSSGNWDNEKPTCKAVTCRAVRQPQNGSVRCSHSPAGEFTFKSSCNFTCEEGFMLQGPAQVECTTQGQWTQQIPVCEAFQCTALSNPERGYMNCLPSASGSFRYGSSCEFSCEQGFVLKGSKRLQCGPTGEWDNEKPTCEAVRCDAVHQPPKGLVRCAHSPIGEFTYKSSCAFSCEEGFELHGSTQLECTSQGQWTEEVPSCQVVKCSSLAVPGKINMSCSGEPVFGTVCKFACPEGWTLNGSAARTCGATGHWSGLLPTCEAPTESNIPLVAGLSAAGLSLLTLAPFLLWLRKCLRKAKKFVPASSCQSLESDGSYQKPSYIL
#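 Test system: HUVEC | Signal: Immunofluorescence imaging | Read-out: Percent E-selectin-positive cells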
# Active calls of the source: *; ? = inconclusive; · = not tested or not shown; ! = not confirmed by another sample.
SMILES,DENV2 CPE,Statin myotox sup,E-selectin induc
O=[N+]([O-])c1ccc(OCCCCCN2CCOCC2)cc1,26.3*,-5.9,0.1
C[C@H](CO)N1C[C@H](C)[C@@H](CN(C)S(=O)(=O)c2ccccc2)Oc2ccc(NS(=O)(=O)c3cccs3)cc2CC1=O,-1.4,16.1,-0.4
C[C@H](CO)N1C[C@H](C)[C@H](CN(C)Cc2ccc3c(c2)OCO3)Oc2ccc(NC(=O)Nc3ccc(C(F)(F)F)cc3)cc2CC1=O,53.7*,-18.8,1.2
C[C@@H]1CCCCO[C@H](CN(C)C(=O)NC2CCCCC2)[C@@H](C)CN([C@@H](C)CO)C(=O)c2cc(NC(=O)c3ccccc3)ccc2O1,12.6,·,-0.2
COc1cccc(C#Cc2cnc3c(c2)C(=O)N([C@H](C)CO)C[C@@H](C)[C@@H](CN(C)C(=O)C2CCOCC2)O3)c1,·,-8.6,-0.1
Cc1ccc(S(=O)(=O)N2CCN(CC(=O)NC(C)c3ccccc3)CC2)cc1 (centres undefined),1.8,19.7,-4.0
CO[C@H](CN(C)Cc1ccc2c(c1)OCO2)[C@H](C)CN(C(=O)Nc1ccc(F)cc1)[C@@H](C)CO,-1.0,14.7,0.1
Cc1noc(C)c1NC(=O)N(C)C[C@H]1OCCCC[C@H](C)Oc2ccc(NC(=O)c3ccncc3)cc2C(=O)N([C@@H](C)CO)C[C@@H]1C,8.2,-9.4,-0.2
CC(C)(OC(=O)c1ccc(C(F)(F)F)cc1)c1cc2ccccc2c(=O)o1,-4.5,7.9,0.1
C[C@@H]1CCCCO[C@H](CN(C)C(=O)c2ccncc2)[C@H](C)CN([C@@H](C)CO)C(=O)c2cc(NS(=O)(=O)c3cn(C)cn3)ccc2O1,1.4,·,1.5
COc1ccccc1CNC(=O)C[C@H]1CC[C@@H]2[C@H](COC[C@@H](O)CN2Cc2cccc(-c3ccncc3)c2)O1,-7.5,11.8,-0.1
COc1ccc2c3c([nH]c2c1)[C@H](CO)N(C(=O)C1CCC1)CC31CCN(Cc2nccs2)CC1,40.6*,·,-0.2
O=C(c1cccc(F)c1)N1CC2(C1)[C@H](c1ccccc1)[C@H](CO)N2C(=O)C1CCCCC1,-8.9,·,0.2
C[C@H](CO)N1C[C@H](C)[C@H](CN(C)CC2CC2)Oc2ccc(NC(=O)CCC(F)(F)F)cc2CC1=O,20.7*,12.1,-0.1
CCCC[C@@H]1CNCCN1CCc1cc(C(F)(F)F)cc(C(F)(F)F)c1,8.4,-7.7,-0.1
C[C@@H]1CN([C@H](C)CO)C(=O)Cc2cc(NC(=O)Nc3ccccc3)ccc2O[C@@H]1CN(C)S(=O)(=O)c1cn(C)cn1,5.9,15.0,1.0
CC(C)NC(=O)N1Cc2cc(C(=O)NC3CCC3)nc(-c3cccc(-c4cccnc4)c3)c2[C@@H]1CCO,30.1*,·,0.1
C[C@@H]1CN([C@H](C)CO)C(=O)c2cc(-c3ccccc3)cnc2O[C@@H]1CN(C)C(=O)c1ccccc1F,105.3*,-0.1,-0.3
COc1ccc(NC(=O)Nc2ccc3c(c2)C(=O)N([C@H](C)CO)C[C@H](C)[C@@H](CN(C)C)OCCCC[C@H](C)O3)cc1,14.5,39.2,0.0
C[C@@H]1CN([C@H](C)CO)C(=O)Cc2cc(NC(=O)Nc3ccc(C(F)(F)F)cc3)ccc2O[C@@H]1CN(C)S(=O)(=O)c1cccs1,26.9*,-79.8,8.8
C[C@@H]1CN([C@@H](C)CO)C(=O)c2cc(NS(C)(=O)=O)ccc2O[C@@H](C)CCCCO[C@@H]1CN(C)C(=O)Nc1ccc(C(F)(F)F)cc1,46.4*,·,0.1
O=C(OCC(=O)N1CCOCC1)c1cc(=O)[nH]c2ccccc12,27.9*,-1.2,-0.1
C[C@H]1CN([C@@H](C)CO)C(=O)c2cccc(NS(C)(=O)=O)c2O[C@H]1CN(C)S(=O)(=O)c1cn(C)cn1,3.7,·,0.1
CC(C)(C)Cc1c(-c2cccc(Cl)c2)nc2ccc(Br)cn12,9.2,12.8,0.4
CC(C)CC#Cc1ccc2c(c1)O[C@@H](CN(C)C(=O)C1CCC1)[C@@H](C)CN([C@@H](C)CO)S2(=O)=O,12.5,-10.5,2.6
SMILES,DENV2 CPE,Statin myotox sup,E-selectin induc
O=C(c1ccccc1)N1C[C@H]2[C@@H](c3ccccc31)[C@@H](CO)N2C(=O)CN1CCOCC1,2.0,6.9,0.2
Cc1noc(C)c1NC(=O)N(C)C[C@@H]1Oc2ncc(C#CC3CC3)cc2C(=O)N([C@@H](C)CO)C[C@H]1C,3.4,21.2,-0.1
C[C@H](CO)N1C[C@H](C)[C@H](CN(C)Cc2ccccc2)Oc2ncc(C#Cc3cccnc3)cc2C1=O,0.4,5.9,-0.6
CC(C)NC(=O)Nc1ccc2c(c1)C(=O)N([C@H](C)CO)C[C@@H](C)[C@@H](CN(C)Cc1ccc(C(F)(F)F)cc1)OCCCC[C@@H](C)O2,41.6*,·,·
O=C(C1CC1)N1CCC(C(O)(c2ccccc2)c2ccccc2)CC1,·,85.2*,·
CC(C)C#Cc1ccc2c(c1)O[C@H](CN(C)C(=O)c1ccccn1)[C@@H](C)CN([C@H](C)CO)S2(=O)=O,-4.9,-4.8,0.0
COc1cccc(C(=O)CC(=O)C(=O)Nc2cccc([N+](=O)[O-])c2C)c1,-5.2,?,0.1
C[C@@H]1CN([C@@H](C)CO)C(=O)Cc2cc(NC(=O)Nc3ccc(C(F)(F)F)cc3)ccc2O[C@H]1CN(C)Cc1ccc(Oc2ccccc2)cc1,14.5,6.9,19.0
C[C@H](NC(=O)C[C@H]1CC[C@H]2[C@@H](COC[C@@H](O)CN2C(=O)Nc2ccccc2)O1)c1ccccc1,-14.4,-7.0,0.2
CCc1ccc(C(O)(CC(C)C)C(CN2CCOCC2)c2ccccc2)cc1 (centres undefined),2.7,106.1*,0.4
C[C@@H]1CN([C@@H](C)CO)S(=O)(=O)c2ccc(Br)cc2O[C@@H]1CN(C)S(=O)(=O)c1cn(C)cn1,23.6*!,-2.7,-5.5
O=C(Nc1ccccc1)N[C@@H]1CC[C@H](CCNS(=O)(=O)c2cccc(F)c2)O[C@@H]1CO,-6.1,1.9,-0.3
C[C@@H]1CCCCO[C@@H](CN(C)C(=O)NC2CCCCC2)[C@@H](C)CN([C@@H](C)CO)C(=O)c2cc(NS(=O)(=O)c3ccc(F)cc3)ccc2O1,4.6,·,·
CCCCCCCCC(NC(=O)c1ccc(C#N)cc1)C(=O)NCCC (centres undefined),-3.0,159.4*,0.0
CO[C@@H]1CN(C)C(=O)c2ccc(NS(C)(=O)=O)cc2OC[C@@H](C)N(CC2CCOCC2)C[C@@H]1C,-11.7,9.3,-0.1
COc1cccc(NC(=O)c2cccc(OC)c2OC)c1,·,116.2*,·
O=C(C[C@H]1CC[C@H]2[C@@H](COC[C@H](O)CN2S(=O)(=O)c2ccccc2)O1)NCCN1CCCC1,2.6,·,-0.1
COc1ccc2c3c(n(C)c2c1)[C@H](CO)N(C(=O)C1CCCC1)CC31CCN(C(=O)Nc2cccc(F)c2)CC1,27.5*,·,0.3
CC(C)CC#Cc1ccc2c(c1)O[C@@H](CN(C)C(=O)Cc1ccccc1)[C@H](C)CN([C@H](C)CO)S2(=O)=O,-1.7,-29.0,-0.4
CCOC(=O)[C@]12CCCC=C1N(Cc1ccc3c(c1)OCO3)C(=O)[C@H](CC(=O)NCCCCc1ccccc1)C2,50.3*,·,·
Cc1ccccc1OCC(O)Cn1c(Br)nc2c1c(=O)[nH]c(=O)n2C (centres undefined),-3.4,·,-2.0
O=C(Nc1ccc(Cc2ccc(NC(=O)C3CC3)cc2)cc1)C1CC1,-4.4,·,-2.1
O=C(c1ccc(F)cc1)N1CC(=O)N2[C@@H](CO)[C@@H](c3ccc(C#CC4CCCC4)cc3)[C@@H]2C1,43.6*,·,-0.6
C[C@@H]1CCCCO[C@H](CN(C)Cc2ccc(C(=O)O)cc2)[C@H](C)CN([C@H](C)CO)C(=O)c2cc(NS(=O)(=O)c3ccc(F)cc3)ccc2O1,?,·,-0.2
